The values that follow come from ChEMBL document CHEMBL4371041, “Synthesis and evaluation of thieno[3,2-d]pyrimidine derivatives as novel FMS inhibitors” (Bioorg Med Chem Lett, 2019).

The target in test [1] is Glycogen synthase kinase-3 alpha (Homo sapiens) (UniProt P49840). In words: Inhibition of recombinant human N-terminal His6-tagged GSK3alpha (2 to end residues) expressed in baculovirus infected Sf21 insect cells at 1 uM using GSK3 substrate in presence of [gamma-33P]-ATP or [gamma-32P]-ATP relative to control.
In test [2] the target is Insulin-like growth factor 1 receptor (Homo sapiens) (UniProt P08069). The test can be described thus: Inhibition of Mg/ATP-autoactivated recombinant human N-terminal His6-tagged IGFR1 (959 to end residues) expressed in baculovirus infected Sf21 insect cells at 1 uM in presence of [gamma-33P]-ATP or [gamma-32P]-ATP relative to control.
The target in test [3] is Ephrin type-A receptor 5 (Homo sapiens) (UniProt P54756). The test can be described thus: Inhibition of recombinant human N-terminal His6-tagged EphA5 (655 to 956 residues) expressed in baculovirus infected Sf21 insect cells at 1 uM using Axltide as substrate in presence of [gamma-33P]-ATP or [gamma-32P]-ATP relative to control.
In test [4] the target is Tyrosine-protein kinase receptor UFO (Homo sapiens) (UniProt P30530). The test can be described thus: Inhibition of recombinant human N-terminal His6-tagged Axl (473 to end residues) expressed in baculovirus infected Sf21 insect cells at 1 uM using Axltide as substrate in presence of [gamma-33P]-ATP or [gamma-32P]-ATP relative to control.
Test [5] concerns the target Cytochrome P450 2C9 (Homo sapiens, UniProt P11712). The test can be described thus: Inhibition of CYP2C9 in human liver microsomes by LC-MS/MS analysis. The test is classed as ADME. The method, boiled down: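 Reversible CYP inhibition measured in human liver microsomes; metabolite formation quantified by LC/MS/MS.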
Test [6] deals with High affinity nerve growth factor receptor (Homo sapiens) (UniProt P04629). In words: Inhibition of recombinant human N-terminal His6-tagged TrkA (440 to end residues) expressed in baculovirus infected Sf21 insect cells at 1 uM using KKKSPGEYVNIEFG as substrate in presence of [gamma-33P]-ATP or [gamma-32P]-ATP relative to control.

Some results are limits rather than exact numbers.

Cytochrome P450 2C9, sequence (P11712 whole entry): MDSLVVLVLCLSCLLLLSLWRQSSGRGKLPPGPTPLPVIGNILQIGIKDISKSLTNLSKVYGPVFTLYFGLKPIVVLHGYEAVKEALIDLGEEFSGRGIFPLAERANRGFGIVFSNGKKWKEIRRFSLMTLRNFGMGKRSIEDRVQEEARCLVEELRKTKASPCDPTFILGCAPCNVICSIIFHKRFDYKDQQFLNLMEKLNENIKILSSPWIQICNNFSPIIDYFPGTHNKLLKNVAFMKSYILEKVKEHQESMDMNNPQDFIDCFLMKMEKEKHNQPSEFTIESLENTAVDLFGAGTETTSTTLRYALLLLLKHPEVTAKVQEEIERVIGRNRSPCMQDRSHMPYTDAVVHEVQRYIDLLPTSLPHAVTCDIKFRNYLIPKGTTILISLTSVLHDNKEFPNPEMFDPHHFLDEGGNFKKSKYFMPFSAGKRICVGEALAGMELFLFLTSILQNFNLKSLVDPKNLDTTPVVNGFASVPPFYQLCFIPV
Ephrin type-A receptor 5 (Homo sapiens), sequence (P54756 whole entry, the tested form may be a part): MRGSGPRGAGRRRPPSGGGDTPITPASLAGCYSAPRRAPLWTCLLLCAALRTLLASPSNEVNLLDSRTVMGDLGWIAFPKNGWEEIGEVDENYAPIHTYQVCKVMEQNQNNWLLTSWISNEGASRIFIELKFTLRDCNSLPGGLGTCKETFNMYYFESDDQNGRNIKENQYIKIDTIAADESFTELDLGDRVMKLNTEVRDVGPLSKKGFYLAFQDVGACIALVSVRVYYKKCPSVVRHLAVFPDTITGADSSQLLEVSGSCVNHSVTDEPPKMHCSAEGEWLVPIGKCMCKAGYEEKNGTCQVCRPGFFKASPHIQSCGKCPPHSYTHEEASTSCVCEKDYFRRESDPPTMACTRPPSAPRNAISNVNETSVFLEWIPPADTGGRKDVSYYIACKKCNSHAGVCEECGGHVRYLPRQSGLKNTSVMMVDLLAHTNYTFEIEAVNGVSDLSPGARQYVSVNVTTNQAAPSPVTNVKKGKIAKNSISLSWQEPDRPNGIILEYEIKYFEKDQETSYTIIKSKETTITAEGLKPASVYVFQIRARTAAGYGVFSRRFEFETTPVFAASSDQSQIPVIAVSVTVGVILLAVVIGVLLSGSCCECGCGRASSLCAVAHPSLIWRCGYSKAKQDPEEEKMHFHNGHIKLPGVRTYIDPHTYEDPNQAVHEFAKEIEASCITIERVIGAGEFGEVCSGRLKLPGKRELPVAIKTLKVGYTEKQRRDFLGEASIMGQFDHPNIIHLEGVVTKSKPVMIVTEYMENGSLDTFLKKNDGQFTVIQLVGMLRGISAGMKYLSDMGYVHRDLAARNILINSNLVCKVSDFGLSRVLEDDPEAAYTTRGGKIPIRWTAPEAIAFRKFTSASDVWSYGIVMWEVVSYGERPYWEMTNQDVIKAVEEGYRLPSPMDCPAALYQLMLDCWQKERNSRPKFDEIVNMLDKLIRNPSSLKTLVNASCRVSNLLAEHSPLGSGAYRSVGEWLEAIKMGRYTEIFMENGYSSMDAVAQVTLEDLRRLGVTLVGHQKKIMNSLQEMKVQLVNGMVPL
High affinity nerve growth factor receptor (Homo sapiens), sequence (P04629 33-796 limits assumed): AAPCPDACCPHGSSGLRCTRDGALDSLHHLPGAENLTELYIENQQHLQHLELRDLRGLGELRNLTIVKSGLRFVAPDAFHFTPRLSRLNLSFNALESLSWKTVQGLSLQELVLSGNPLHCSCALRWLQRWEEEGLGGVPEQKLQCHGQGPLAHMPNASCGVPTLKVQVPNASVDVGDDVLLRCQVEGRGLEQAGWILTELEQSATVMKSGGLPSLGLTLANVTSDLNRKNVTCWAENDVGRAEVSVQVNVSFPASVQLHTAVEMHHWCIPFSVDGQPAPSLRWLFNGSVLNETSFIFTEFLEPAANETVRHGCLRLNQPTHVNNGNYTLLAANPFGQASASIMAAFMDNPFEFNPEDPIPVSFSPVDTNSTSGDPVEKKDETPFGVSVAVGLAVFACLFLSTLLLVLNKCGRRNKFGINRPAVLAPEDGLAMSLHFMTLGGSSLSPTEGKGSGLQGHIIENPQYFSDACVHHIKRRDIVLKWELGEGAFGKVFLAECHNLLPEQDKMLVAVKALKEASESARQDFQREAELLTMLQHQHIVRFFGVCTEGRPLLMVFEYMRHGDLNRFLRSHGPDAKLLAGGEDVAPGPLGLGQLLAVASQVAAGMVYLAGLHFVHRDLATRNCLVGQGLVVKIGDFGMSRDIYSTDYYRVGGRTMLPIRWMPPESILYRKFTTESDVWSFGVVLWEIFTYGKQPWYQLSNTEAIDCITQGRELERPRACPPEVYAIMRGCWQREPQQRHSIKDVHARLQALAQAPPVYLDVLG
Insulin-like growth factor 1 receptor (Homo sapiens), sequence (P08069 31-736 limits assumed): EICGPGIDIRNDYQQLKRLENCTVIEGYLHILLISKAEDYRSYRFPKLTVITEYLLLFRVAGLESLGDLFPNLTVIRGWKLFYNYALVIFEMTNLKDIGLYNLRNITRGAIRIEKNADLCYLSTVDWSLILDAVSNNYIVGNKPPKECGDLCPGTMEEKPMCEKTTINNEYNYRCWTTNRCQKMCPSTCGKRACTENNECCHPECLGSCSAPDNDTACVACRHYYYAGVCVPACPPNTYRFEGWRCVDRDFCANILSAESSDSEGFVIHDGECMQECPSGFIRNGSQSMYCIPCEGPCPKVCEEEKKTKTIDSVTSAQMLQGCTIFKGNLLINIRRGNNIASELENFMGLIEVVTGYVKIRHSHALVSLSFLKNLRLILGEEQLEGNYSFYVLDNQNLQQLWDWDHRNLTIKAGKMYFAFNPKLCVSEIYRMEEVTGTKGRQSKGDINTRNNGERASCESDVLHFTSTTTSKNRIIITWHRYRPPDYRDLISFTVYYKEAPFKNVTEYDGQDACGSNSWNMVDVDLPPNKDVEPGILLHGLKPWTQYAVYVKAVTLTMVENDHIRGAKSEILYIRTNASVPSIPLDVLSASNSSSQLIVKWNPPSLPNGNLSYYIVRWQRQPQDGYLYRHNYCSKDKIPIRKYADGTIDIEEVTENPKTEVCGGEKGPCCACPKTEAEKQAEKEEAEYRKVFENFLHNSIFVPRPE
Insulin-like growth factor 1 receptor (Homo sapiens), sequence (P08069 741-1367 limits assumed): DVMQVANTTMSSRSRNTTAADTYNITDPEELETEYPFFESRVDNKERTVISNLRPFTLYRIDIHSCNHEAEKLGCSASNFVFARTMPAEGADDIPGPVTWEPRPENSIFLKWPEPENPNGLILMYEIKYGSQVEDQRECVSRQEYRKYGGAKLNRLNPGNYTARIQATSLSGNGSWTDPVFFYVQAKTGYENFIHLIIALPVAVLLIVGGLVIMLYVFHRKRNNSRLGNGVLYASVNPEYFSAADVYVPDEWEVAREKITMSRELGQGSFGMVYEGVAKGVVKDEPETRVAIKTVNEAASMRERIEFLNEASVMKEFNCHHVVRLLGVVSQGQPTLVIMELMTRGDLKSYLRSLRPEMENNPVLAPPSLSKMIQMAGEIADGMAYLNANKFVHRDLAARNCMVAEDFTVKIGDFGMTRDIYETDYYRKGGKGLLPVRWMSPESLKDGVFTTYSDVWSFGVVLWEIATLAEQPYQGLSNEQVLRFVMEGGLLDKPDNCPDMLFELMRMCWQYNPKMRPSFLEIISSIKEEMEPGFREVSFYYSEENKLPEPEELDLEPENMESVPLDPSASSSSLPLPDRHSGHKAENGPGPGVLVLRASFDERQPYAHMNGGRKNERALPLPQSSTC
Glycogen synthase kinase-3 alpha (Homo sapiens), sequence (P49840 2-483 limits assumed): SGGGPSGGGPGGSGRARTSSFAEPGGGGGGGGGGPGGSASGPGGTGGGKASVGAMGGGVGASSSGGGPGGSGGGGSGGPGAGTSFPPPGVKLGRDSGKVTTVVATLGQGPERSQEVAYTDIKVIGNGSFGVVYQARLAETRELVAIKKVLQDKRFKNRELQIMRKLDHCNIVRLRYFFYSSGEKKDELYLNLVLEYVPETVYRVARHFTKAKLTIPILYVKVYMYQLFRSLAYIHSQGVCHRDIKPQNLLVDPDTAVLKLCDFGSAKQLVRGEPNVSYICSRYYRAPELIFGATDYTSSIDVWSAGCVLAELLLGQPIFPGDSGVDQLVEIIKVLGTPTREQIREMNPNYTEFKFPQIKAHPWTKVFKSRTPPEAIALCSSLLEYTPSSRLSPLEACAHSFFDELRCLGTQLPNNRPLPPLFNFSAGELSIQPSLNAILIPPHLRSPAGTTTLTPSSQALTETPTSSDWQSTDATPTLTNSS
Tyrosine-protein kinase receptor UFO (Homo sapiens), sequence (P30530 whole entry): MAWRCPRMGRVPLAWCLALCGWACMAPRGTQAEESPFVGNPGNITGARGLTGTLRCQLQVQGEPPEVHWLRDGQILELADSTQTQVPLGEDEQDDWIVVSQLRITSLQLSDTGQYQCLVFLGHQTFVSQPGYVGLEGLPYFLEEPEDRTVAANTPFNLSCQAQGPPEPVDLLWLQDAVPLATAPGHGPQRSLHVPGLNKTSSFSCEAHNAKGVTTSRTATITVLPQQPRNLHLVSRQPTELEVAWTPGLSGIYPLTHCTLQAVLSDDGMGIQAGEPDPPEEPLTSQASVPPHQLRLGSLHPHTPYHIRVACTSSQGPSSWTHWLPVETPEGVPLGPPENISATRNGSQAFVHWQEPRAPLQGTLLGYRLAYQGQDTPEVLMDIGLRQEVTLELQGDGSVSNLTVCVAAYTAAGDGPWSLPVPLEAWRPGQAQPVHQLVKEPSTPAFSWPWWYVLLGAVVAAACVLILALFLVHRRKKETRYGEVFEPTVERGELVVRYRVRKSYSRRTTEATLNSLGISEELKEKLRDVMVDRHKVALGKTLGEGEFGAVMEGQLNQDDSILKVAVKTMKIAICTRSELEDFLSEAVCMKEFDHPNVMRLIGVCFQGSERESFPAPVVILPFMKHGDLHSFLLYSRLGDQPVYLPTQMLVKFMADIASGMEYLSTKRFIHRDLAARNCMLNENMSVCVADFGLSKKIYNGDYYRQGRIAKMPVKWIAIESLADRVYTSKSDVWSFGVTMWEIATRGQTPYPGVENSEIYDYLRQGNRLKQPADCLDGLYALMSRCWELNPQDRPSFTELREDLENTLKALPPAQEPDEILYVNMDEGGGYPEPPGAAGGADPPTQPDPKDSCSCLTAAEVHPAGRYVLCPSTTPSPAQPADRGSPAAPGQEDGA

The term inhibition denotes the drop in the measured response relative to a control, in per cent. A word on the IC50: it is the midpoint of a concentration-inhibition curve. A higher IC50 goes with lower potency. In the case of `Cc1cccc(Cn2nc(C)c3c(NC(=O)c4csc5c(N)ncnc45)cccc32)n1`, the inhibition is -10% in test [1]; 56% in test [2]; -9% in test [3]; 12% in test [4]; 27% in test [6]. This molecule also registered a concentration for half-maximal inhibition (IC50) in test [5] greater than 20 µM.
